ChEMBL document CHEMBL2057105, “Effect of substitution at N″-position of N'-hydroxy-N-amino guanidines on tumor cell growth” (Bioorg Med Chem Lett, 2012)

Test system: HL-60
Assay: Cytotoxicity against human HL60 cells after 72 hrs by trypan blue assay
Type: functional, cell-based
Settings: HL-60, 72 h
How it was run: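 HL-60 cells in log phase, grown in RPMI 1640 with 10% heat-inactivated FCS, 1% L-glutamine and 1% penicillin–streptomycin (37 °C, 5% CO₂), seeded at 0.1 × 10^6/mL in flasks and exposed to increasing compound concentrations for 72 h at 37 °C. Viable cells counted electronically after trypan blue staining; IC50 as 50% growth inhibition; means SD of at least three experiments.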

| SMILES | IC50 |
| --- | --- |
| O=C(N/C(=N/O)N/N=C/c1c2ccccc2cc2ccccc12)c1ccc([N+](=O)[O-])cc1 | 10 µM |
| CC/N=C(/NO)N/N=C/c1c2ccccc2cc2ccccc12 | 22.6 µM |
| CC(C)/N=C(/NO)N/N=C/c1c2ccccc2cc2ccccc12 | 29.8 µM |
| O=C(N/C(=N/O)N/N=C/c1c2ccccc2cc2ccccc12)c1cc([N+](=O)[O-])cc([N+](=O)[O-])c1 | 8 µM |
| ON/C(=N\CCc1ccccc1)N/N=C/c1c2ccccc2cc2ccccc12 | 19.6 µM |
| ON/C(=N\Cc1ccccc1)N/N=C/c1c2ccccc2cc2ccccc12 | 19.3 µM |
| C/N=C(/NO)N/N=C/c1c2ccccc2cc2ccccc12 | 32.9 µM |
| CC(=O)N/C(=N/O)N/N=C/c1c2ccccc2cc2ccccc12 | 20 µM |
| CCCC/N=C(\NO)N/N=C/c1c2ccccc2cc2ccccc12 | 21.1 µM |
| CCC/N=C(/NO)N/N=C/c1c2ccccc2cc2ccccc12 | 24.9 µM |
| ON/C(=N\C1CCCCC1)N/N=C/c1c2ccccc2cc2ccccc12 | 21.1 µM |
